ABHD5 PLIN5 PPI: ABHD5-PLIN5 protein interaction inhibition; Split G. princeps luciferase complementation, luminescence, 4 h; hit rate 0.78% among 360,000; inhibition, % at 4 µM; Q00G26+Q8WTS1;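 active = inhibition above the mean inhibition across every tested compound plus 3 SD, cut at about 22% in these data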
Target sequence (Q00G26 whole entry, looked up): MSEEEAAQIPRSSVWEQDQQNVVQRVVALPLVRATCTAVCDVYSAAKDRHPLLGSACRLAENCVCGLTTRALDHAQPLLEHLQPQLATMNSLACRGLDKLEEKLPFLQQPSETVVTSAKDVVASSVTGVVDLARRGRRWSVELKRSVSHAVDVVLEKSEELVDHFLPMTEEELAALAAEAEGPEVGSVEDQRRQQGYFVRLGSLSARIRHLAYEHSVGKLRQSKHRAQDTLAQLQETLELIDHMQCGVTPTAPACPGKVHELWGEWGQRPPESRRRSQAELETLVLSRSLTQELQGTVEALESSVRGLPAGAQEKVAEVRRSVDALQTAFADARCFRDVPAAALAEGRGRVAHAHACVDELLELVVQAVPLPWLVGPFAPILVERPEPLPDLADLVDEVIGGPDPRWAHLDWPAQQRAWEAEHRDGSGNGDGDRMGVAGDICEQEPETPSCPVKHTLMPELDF
Target sequence (Q8WTS1 whole entry, looked up): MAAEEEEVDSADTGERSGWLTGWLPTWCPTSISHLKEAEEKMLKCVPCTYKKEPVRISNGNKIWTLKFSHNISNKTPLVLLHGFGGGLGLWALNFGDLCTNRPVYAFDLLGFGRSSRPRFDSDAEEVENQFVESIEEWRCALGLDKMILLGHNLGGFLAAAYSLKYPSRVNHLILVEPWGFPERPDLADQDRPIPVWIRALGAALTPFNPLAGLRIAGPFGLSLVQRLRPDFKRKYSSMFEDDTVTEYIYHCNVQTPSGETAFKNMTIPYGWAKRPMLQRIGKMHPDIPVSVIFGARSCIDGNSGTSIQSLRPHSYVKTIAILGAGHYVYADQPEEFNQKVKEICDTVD
rCAG RNA binder: r(CAG) repeat RNA binding; TO-PRO-1 dye displacement fluorescence; inhibition, % at 3 µM; hit rate 1.3% among 370,000; AID 651821;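 active = inhibition above the plate cutoff, the mean of all test compounds on that plate plus 3 SD, cut at about 35% in these data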;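 note: higher means more dye released from RNA so lower well fluorescence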
NadD inh: NadD (S. aureus) enzyme inhibition | AID 602399 | purified NadD enzyme, colorimetric absorbance read-out | hit rate 0.78% among 360,000 | inhibition, % at 20 µM; in the data active = inhibition above about 26%
core dimer inh: blocks dimerization of HCV core protein | TR-FRET GST/Flag-core106 dimerization, 1536-well | inhibition, % at 5 µM | hit rate 0.33% among 300,000;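 active = inhibition above the mean of all tested compounds plus 3 SD, set per screening campaign, cut at about 45% in these data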
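System: GST-tagged and Flag-tagged HCV core protein residues 1-106 / Input: core106 proteins, GST 13.5 nM and Flag 17 nM / Buffer or medium: KF-containing HEPES buffer, pH 7.45, DTT, CHAPS, BSA / Probe or stimulus: Eu-anti-GST and XL665-anti-Flag labelled anti-tag antibodies / Schedule: 4 h, 22.5 °C incubation / Technique: TR-FRET 671 and 617 nm emission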
Large screens that a line does not name were inactive. A selection: hits, their analogues and other compounds. The true share with any hit is near 2.6%.

COc1ccc(Nc2nc(-c3sc(NC(C)=O)nc3C)cs2)cc1	core dimer inh 59 (no result: ABHD5 PLIN5 PPI, rCAG RNA binder, NadD inh)
CCCn1c(/C=C/c2ccco2)nc2ccccc21	core dimer inh 51
CC(=O)c1c(C)oc2c1cc(NS(=O)(=O)c1ccc(C(=O)O)cc1)c1ccccc12	none
O=C(NNC(=S)Nc1cccc(C(F)(F)F)c1)c1ccccc1Cl	none
O=C(COC(=O)c1cc2c(s1)CCC2)Nc1ccc(F)cc1	core dimer inh 50
NNc1ccc([N+](=O)[O-])c2[nH][nH]c(=O)c12	rCAG RNA binder 42 (no result: core dimer inh)
NC(Cc1ccc(O)cc1)C(=O)NN=Cc1ccccc1O (centres undefined)	none (no result: ABHD5 PLIN5 PPI, NadD inh, core dimer inh)
CCOC(=O)CN1C(=O)S/C(=C\c2ccc(-c3ccc(C(=O)O)c(Cl)c3)o2)C1=O	none
COc1ccc(NC(=O)CN(C)C(=O)c2cc(-c3ccco3)nc3ccccc23)cc1	core dimer inh 61
CCOC(=O)c1c(Nc2ccc(Cl)cc2)sc(/C=C2\C=Nc3ccccc32)c1O	NadD inh 33
Cc1ccc2c(c1)C(CS(=O)(=O)NCCc1ccccc1)NC2 (centres undefined)	none (no result: ABHD5 PLIN5 PPI, NadD inh, core dimer inh)
Cc1ccc(N2C(=O)C3Sc4[nH]c(=O)sc4C(c4ccccc4)C3C2=O)cc1 (centres undefined)	none
ClC(Cl)(Cl)c1nc2ccccc2n2nncc12	none
Cc1cc2nc(-c3cccc(Cl)c3)c(Cc3cccc(Cl)c3)n2c(C)c1Br	rCAG RNA binder 35 (no result: core dimer inh)
Cc1cc(C)n2nc3nc(N4CCCC4)nc(-c4ccccc4)c3c2n1	core dimer inh 48 (no result: rCAG RNA binder)
CCCCn1nnnc1C(c1cc2ccccc2o1)N(C)Cc1ccccc1 (centres undefined)	none (no result: core dimer inh)
O=C1NN(c2ccc(F)c(Cl)c2)C(=O)/C1=C\c1cccc(OC(=O)c2cccs2)c1	rCAG RNA binder 90, NadD inh 30
COC(=O)[C@]12C[C@H](CC(=O)NCc3ccc(OC)c(OC)c3)C(=O)N(Cc3ccccc3)C1=C[C@H](C1CCCC1)O[C@@H]2C	none (no result: ABHD5 PLIN5 PPI, NadD inh, core dimer inh)
CCCCN(C(=O)c1cccc(-n2cccc2)c1)c1c(N)n(Cc2ccccc2)c(=O)[nH]c1=O	core dimer inh 47.6
CCOC(=O)N1CCN(C(=O)C[C@H]2C[C@@]3(C(=O)OC)C(=C[C@H](C(C)(C)C)O[C@@H]3C)N(Cc3ccccc3)C2=O)CC1	none (no result: ABHD5 PLIN5 PPI, NadD inh, core dimer inh)
Cc1cc(C)c2c(c1)[C@@H]1C=CC[C@@H]1[C@H](c1ccc(S(=O)(=O)N3CCOCC3)cc1)N2	core dimer inh 84
Cc1ccc(-c2nnc3n2N=C(c2ccc(-c4ccccc4)cc2)CS3)cc1	none (no result: ABHD5 PLIN5 PPI, NadD inh, core dimer inh)
CSCCCNC(=O)c1cn(C(C)c2ccccc2)nn1 (centres undefined)	none (no result: ABHD5 PLIN5 PPI, NadD inh, core dimer inh)
CCc1cc2c(nc1CC)CCCN2S(=O)(=O)c1ccccc1C	none (no result: ABHD5 PLIN5 PPI, NadD inh, core dimer inh)
CCOc1cccc(=O)c2c(C)n(Cc3ccccc3)c(C)c12	core dimer inh 49.5
O=S1(=O)c2ccccc2N=NN1Cc1cc(Cl)cc(Cl)c1	core dimer inh 46 (no result: ABHD5 PLIN5 PPI, rCAG RNA binder, NadD inh)
CCOC(=O)CS(=O)(=O)c1nc(-c2ccc(F)cc2)cc(C(F)(F)F)n1	ABHD5 PLIN5 PPI 53 (no result: rCAG RNA binder)
O=C(Cn1cnc2sc(-c3ccccc3)cc2c1=O)NCc1ccco1	core dimer inh 65
O=C(c1ccc(-c2nnc(Nc3ccccc3)c3ccccc23)cc1)N1C[C@H]2C[C@H](C1)c1cccc(=O)n1C2	core dimer inh 60
CC[C@]12c3[nH]c4cc(CCC(=O)N(C)C)ccc4c3CCN1C(=O)[C@@H](CC(=O)NCCC1=CCCCC1)C[C@@H]2C(=O)N1CCN(C(=O)c2ccco2)CC1	none (no result: core dimer inh)
CNC(=O)c1ccc(NC(=O)C2CCN(c3ncnc4sc(C)c(C)c34)CC2)cc1	none
COc1ccc2c(c1)c(CC(=O)NCc1cc([N+](=O)[O-])ccc1O)c(C)n2C(=O)c1ccc(Cl)cc1	NadD inh 33
COC(=O)c1c(C)oc2ccc(N(C(=O)c3ccncc3)S(=O)(=O)c3ccc4ccccc4c3)cc12	none
COC/C=C/C1=CC2=CC(=O)C(C)(OC(=O)c3cnc4ccccc4n3)C(=O)C2=CN1c1ccc(CO)cc1 (centres undefined)	core dimer inh 56 (no result: ABHD5 PLIN5 PPI, rCAG RNA binder, NadD inh)
CC1CCCN(C(=O)Nc2ccc([N+](=O)[O-])cc2)C1 (centres undefined)	none (no result: ABHD5 PLIN5 PPI, NadD inh, core dimer inh)
O=C1CCCN1C1CCN(Cc2ccccc2)S(=O)(=O)N1 (centres undefined)	none (no result: core dimer inh)
C=CCCC1CN(Cc2ccc(OC)cc2)S(=O)(=O)c2c(Oc3ccc(C)cc3)cccc2O1 (centres undefined)	none (no result: ABHD5 PLIN5 PPI, NadD inh, core dimer inh)
CCc1nnc(NS(=O)(=O)c2ccc(NC(=O)/C=C/c3ccc(OC)cc3OC)cc2)s1	rCAG RNA binder 82
O=C(/C=C/c1ccc(Cl)cc1Cl)c1ccc[nH]1	none
Nc1nc2c(ncn2[C@@H]2O[C@H](C(=O)NCCCc3ccccc3)[C@@H](O)[C@H]2O)c(=O)[nH]1	none (no result: ABHD5 PLIN5 PPI, NadD inh, core dimer inh)
Cc1cc(C)cc(N=Cc2c(O)c3ccccc3oc2=O)c1	none
Oc1ccc(C=Nc2ccc3ncccc3c2)c(O)c1	core dimer inh 63 (no result: ABHD5 PLIN5 PPI, rCAG RNA binder, NadD inh)
O=C(Nc1ccc2c(c1)OCO2)c1cccc2c1C(=O)N(Cc1cccnc1)C2	core dimer inh 54
CC(Nc1nc(-c2ccc(Cl)cc2)cs1)c1nc2cc(Cl)c(N3CCCCC3)cc2n1CCOCCO (centres undefined)	none
O=C(N/N=C/c1ccco1)c1cc(-c2ccncc2)nc2ccccc12	none (no result: core dimer inh)
O=C(c1ccc(-c2ccc([N+](=O)[O-])cc2)o1)N1CCN(S(=O)(=O)c2cccs2)CC1	none (no result: core dimer inh)
O=C(/C=C/c1cccc([N+](=O)[O-])c1)n1cnc2ccccc21	ABHD5 PLIN5 PPI 23.1 (no result: core dimer inh)
O=C(Nc1ccccc1C(=O)O)c1cc(S(=O)(=O)N2CCCCCC2)ccc1Cl	rCAG RNA binder 58
O=C1/C(=C\c2ccc(O)cc2)SC(=S)N1c1cccnc1	NadD inh 31
O=C1CCCC2=C1C(c1ccco1)Nc1ccc3ccccc3c12 (centres undefined)	core dimer inh 71
CCOC(=O)c1c(-c2ccc(C)o2)csc1NC(=O)CN1CCCCC1	none
COc1ccc(/C=C2\SC(=S)N(CCC(=O)Nc3ccc(C(=O)O)cc3)C2=O)cc1OC	none (no result: rCAG RNA binder)
COc1ccc(-c2cc(C(=O)N=Nc3c(O)[nH]c4ccccc34)[nH]n2)cc1	none (no result: ABHD5 PLIN5 PPI, NadD inh, core dimer inh)
Nc1nonc1-n1nnc(C(=O)N/N=C/c2cc(Br)ccc2O)c1CNc1ccccc1	NadD inh 53
CC(C)C(=O)N[C@H]1[C@H](O)CCC[C@]12C(=O)N(Cc1ccccc1)c1ccccc12	none (no result: ABHD5 PLIN5 PPI, NadD inh, core dimer inh)
O=C(C1CCCN1S(=O)(=O)c1ccc(Cl)s1)N1CCN(c2ccccc2)CC1 (centres undefined)	none (no result: ABHD5 PLIN5 PPI, NadD inh, core dimer inh)
COc1ccc(NC(=O)c2cc(-c3ccc(C)o3)nc3ccccc23)cc1OC	ABHD5 PLIN5 PPI 34
O=C(NC(=S)Nc1ccc(-c2ccc(CO)o2)cc1)c1cccs1	core dimer inh 51 (no result: rCAG RNA binder)
O=C(CC1C[C@H](C(=O)N2CCCCC2)[C@@]2(CCc3ccccc3)c3[nH]c4ccccc4c3CCN2C1=O)NCCC1=CCCCC1 (some centres undefined)	none (no result: core dimer inh)
COc1ccc(C(=O)N2CCCCC2c2cc(C(=O)Nc3cccc(C#N)c3)no2)cc1 (centres undefined)	none (no result: core dimer inh)
CCCCn1c(=NC(=O)c2ccco2)c(C(=O)OCC)cc2c(=O)n3ccccc3nc21	ABHD5 PLIN5 PPI 28
CCOC(=O)c1cc(-c2ccc(/C=C3/C(=O)NC(=O)C(C#N)=C3C)o2)ccc1Cl	NadD inh 39

Compound activity: PubChem, several laboratories
